Data from PMC3669693 (Journal of neuroimmune pharmacology : the official journal …, 2012).
pEC50, pIC50: −log10 of the molar value. Several values for one entry are separate records, joined by “and”; a condition that tells them apart may be missing. Identical values can stand only once. Like-named read-outs stand apart in the source and are kept apart here.

Tests used:
GPR55 [1] = target: T1, GPR55 (Homo sapiens, UniProt Q9Y2T6); test: GPR55 internalization assay, immunocytochemistry; assay type: cell-based; conditions: for effect on GPR55 internalization induced by ML184, ML185, ML186: 10 μM pre-incubation, agonist 5 μM of each ML compound; for effect on LPI-induced GPR55 internalization / effect on SR141716A-induced GPR55 internalization / GPR55 receptor localization, compound alone: 10 μM; for effect on LPI-induced GPR55 internalization / effect on SR141716A-induced GPR55 internalization: 15 min pre-incubation; for effect on LPI-induced GPR55 internalization: agonist 3 μM LPI; for effect on SR141716A-induced GPR55 internalization: agonist 30 μM SR141716A; for GPR55 receptor localization, compound alone: no agonist; for GPR55 receptor internalization, compound alone: 40 min, RT
T1 sequence (Q9Y2T6 1-292 limits assumed): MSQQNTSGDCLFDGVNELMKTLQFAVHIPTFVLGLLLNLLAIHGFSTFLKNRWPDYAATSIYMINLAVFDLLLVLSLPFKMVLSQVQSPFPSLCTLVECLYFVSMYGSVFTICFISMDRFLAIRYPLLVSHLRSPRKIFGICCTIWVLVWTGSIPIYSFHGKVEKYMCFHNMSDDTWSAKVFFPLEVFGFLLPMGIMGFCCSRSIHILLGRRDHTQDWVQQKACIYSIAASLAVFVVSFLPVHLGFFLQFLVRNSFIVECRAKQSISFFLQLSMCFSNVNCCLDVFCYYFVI

GPR55 [2] = target: T1, GPR55; conditions: cited from earlier work
[3] = tested on: HA-GPR55E/βarr2-GFP U2OS cells; test: LDH cytotoxicity assay; assay type: cell-based; conditions: for toxicity to the cells (released LDH): at concentrations employed in this study (10 and 30 μM)
GPR55 [4] = target: T1, GPR55; test: β-arrestin assessment of GPR55 activation; assay type: cell-based; conditions: for maximal inhibition of LPI response / effect of low concentrations on LPI-mediated βarr2-GFP recruitment: agonist 3 μM LPI; for maximal inhibition of LPI response / maximal inhibition of SR141716A response: normalized to agonist response; for recruitment of βarr2-GFP by compound alone: no agonist, AEA 0.1–30 μM
Summary of the method: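 U2OS cells stably co-expressing HA-GPR55E and βarr2-GFP were seeded on glass coverslips, kept overnight at 37°C/5% CO2 and assayed in HBSS. Test compound (0.01–30 μM) was pre-incubated 15 min, then co-incubated 40 min RT with 3 μM LPI or 30 μM SR141716A. Fixation: 4% paraformaldehyde, 25 min. Imaging: 488 nm, 40X oil. Fluorescent pit counts were normalized to agonist response (100%), with sigmoidal fits for IC50. Three experiments in duplicate.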

GPR55 [5] = target: T1, GPR55; conditions: read-out: EC50, agonist at GPR55 (βarr2-GFP distribution); previous study; ref Kapur et al. 2009; cited from earlier work
CB2 receptor = conditions: ref Porter et al., 2002; cited from earlier work
CB1 receptor = conditions: ref Porter et al., 2002; cited from earlier work
CB1 = conditions: read-out: agonist potency at CB1; ref Ryberg et al., 2007; cited from earlier work
GPR55 [6] = target: T1, GPR55; conditions: read-out: agonist potency at GPR55; ref Ryberg et al., 2007; cited from earlier work
CB2 = conditions: read-out: agonist potency at CB2; ref Ryberg et al., 2007; cited from earlier work
[7] = 10 μM + 3 μM LPI, % of total LDH activity
[8] = 10 μM + 30 μM SR141716A, % of total LDH activity
[9] = 10 μM alone, % of total LDH activity (1% Triton X-100)
[10] = 30 μM + 3 μM LPI, % of total LDH activity
[11] = 30 μM + 30 μM SR141716A, % of total LDH activity
[12] = 30 μM alone, % of total LDH activity (1% Triton X-100)

CCCCC/C=C\C/C=C\C/C=C\C/C=C\CCCC(=O)NCCO [AEA, N-arachidonyl ethanolamine]
effect on GPR55 internalization induced by ML184, ML185, ML186 (GPR55 [1]): largely attenuated
effect on LPI-induced GPR55 internalization (GPR55 [1]): markedly decreased receptor internalization
effect on SR141716A-induced GPR55 internalization (GPR55 [1]): markedly decreased receptor internalization
GPR55 receptor localization, compound alone (GPR55 [1]): membrane bound receptors
activation of GPR55 (GPR55 [2]; previous findings of the laboratory, ref Kapur et al., 2009): did not activate GPR55
Cell death, % [3, 7]: 6.12%
Cell death, % [3, 8]: 6.79%
Cell death, % [3, 9]: 5.90%
Cell death, % [3, 10]: 5.86%
Cell death, % [3, 11]: 8.02%
Cell death, % [3, 12]: 5.93%
toxicity to the cells (released LDH) [3]: neither AEA nor virodhamine are toxic
pIC50 (GPR55 [4]): 5.23 and 4.92
maximal inhibition of LPI response (GPR55 [4]): 20%
maximal inhibition of SR141716A response (GPR55 [4]; agonist 30 μM SR141716A): 65%
recruitment of βarr2-GFP by compound alone (GPR55 [4]): did not result in recruitment of βarr2-GFP
effect of low concentrations on LPI-mediated βarr2-GFP recruitment (GPR55 [4]; low concentrations): enhanced the recruitment

CCCCCCC(C)(C)c1ccc([C@@H]2C[C@H](O)CC[C@H]2CCCO)c(O)c1 [CP55,940]
type of activity at GPR55 (GPR55 [2]; ref Henstridge et al. 2009, Kapur et al. 2009, Pineiro et al. 2011): antagonist/partial agonist

Cc1cccc(N2CCN(C(=O)c3cc(S(=O)(=O)N(C)C)ccc3N3CCCC3)CC2)c1C [ML184, 3-[4-(2,3-dimethylphenyl)piperazine-1-carbonyl]-N,N-dimethyl-4-pyrrolidin-1-ylbenzenesulfonamide]
GPR55 receptor internalization, compound alone (GPR55 [1]; 5 μM): resulted in receptor internalization

COc1ccc(-c2csc(NC(=O)CSc3nnc4c(C)cc5ccccc5n34)n2)cc1 [ML185, N-[4-(4-methoxyphenyl)-1,3-thiazol-2-yl]-2-[(4-methyl-[1,2,4]triazolo[4,3-a]quinolin-1-yl)sulfanyl]acetamide]
GPR55 receptor internalization, compound alone (GPR55 [1]; 5 μM): resulted in receptor internalization

COc1ccc(S(=O)(=O)N2CCOCC2)cc1NC(=O)c1cc2c(s1)CCCC2 [ML186, N-(2-methoxy-5-morpholin-4-ylsulfonylphenyl)-4,5,6,7-tetrahydro-1-benzothiophene-2-carboxamide]
GPR55 receptor internalization, compound alone (GPR55 [1]; 5 μM): resulted in receptor internalization

Cc1c(C(=O)NN2CCCCC2)nn(-c2ccc(Cl)cc2Cl)c1-c1ccc(Cl)cc1 [SR141716A, N-(piperidin-1-yl)-5-(4-chlorophenyl)-1-(2,4-dichlorophenyl)-4-methyl-1H-pyrazole-3-carboxamide]
GPR55 receptor internalization, compound alone (GPR55 [1]; 30 μM): loss of membrane staining and the appearance of cytosolic fluorescent aggregates corresponding to internalized receptors
pEC50 (GPR55 [5]): 5.41
Cell death, % [3, 12]: 7.12%

CCCCC/C=C\C/C=C\C/C=C\C/C=C\CCCC(=O)OCCN [virodhamine, O-arachidonoyl ethanolamine]
type of activity at the CB2 receptor (CB2 receptor): full agonist
effect on GPR55 internalization induced by ML184, ML185, ML186 (GPR55 [1]): largely attenuated
effect on LPI-induced GPR55 internalization (GPR55 [1]): strikingly decreased receptor internalization
effect on SR141716A-induced GPR55 internalization (GPR55 [1]): strikingly decreased receptor internalization
GPR55 receptor localization, compound alone (GPR55 [1]): receptors were localized to the membrane
type of activity at the CB1 receptor (CB1 receptor): partial agonist/antagonist
pEC50 (CB1): 5.54
Cell death, % [3, 7]: 6.94%
Cell death, % [3, 8]: 6.44%
Cell death, % [3, 9]: 7.27%
Cell death, % [3, 10]: 8.73%
Cell death, % [3, 11]: 6.93%
Cell death, % [3, 12]: 8.08%
toxicity to the cells (released LDH) [3]: neither AEA nor virodhamine are toxic
maximal inhibition of LPI response (GPR55 [4]): 46%
maximal inhibition of SR141716A response (GPR55 [4]; agonist 30 μM SR141716A): 68%
recruitment of βarr2-GFP by compound alone (GPR55 [4]): weak recruitment of βarr2-GFP
effect of low concentrations on LPI-mediated βarr2-GFP recruitment (GPR55 [4]; low concentrations): enhanced the recruitment
effect of low concentrations on SR141716A-mediated βarr2-GFP recruitment (GPR55 [4]; low concentrations, agonist 30 μM SR141716A): enhanced the recruitment
pEC50 (GPR55 [6]): 7.92
pEC50 (CB2): 6.42

lysophosphatidylinositol [LPI]
GPR55 receptor internalization, compound alone (GPR55 [1]; 3 μM): loss of membrane staining and the appearance of cytosolic fluorescent aggregates corresponding to internalized receptors
pEC50 (GPR55 [5]): 5.92
Cell death, % ([3]; 3 μM alone, % of total LDH activity (1% Triton X-100)): 7.08%
